In ChEMBL document CHEMBL2413043, “5-Nitro-2-furfuriliden derivatives as potential anti-Trypanosoma cruzi agents: design, synthesis, bioactivity evaluation, cytotoxicity and exploratory data analysis” (Bioorg Med Chem, 2013):

Key:
Trypanosoma cruzi [1] = experiment: Antitrypanosomal activity against epimastigotes of Trypanosoma cruzi Y assessed as parasite growth inhibition after 5 days by spectrophotometric analysis; type: functional, organism-based; settings: for IC50: Trypanosoma cruzi, Y, 120 h
Method in brief: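 Stationary-phase epimastigotes (10-day culture, 28 °C) diluted in LIT medium with 10% fetal calf serum to 2.0 x 10^6 parasites/mL. Compounds dissolved in DMSO (final ≤1.0%), 0.25–180.0 µM, incubated 28 °C for 5 days. Growth read at A580 versus day 0 and untreated controls as percent growth inhibition. Triplicates; IC50 by sigmoid dose–response fit, at least five concentrations.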

J774 = experiment: Cytotoxicity against mouse J774 cells after 48 hrs by MTT assay; type: cell-based; settings: J774, 48 h
Method in brief: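 J774 murine macrophages in RPMI 1640 with 10% FBS, 37 °C, 5% CO2. Seeded at 1.0 x 10^4 cells/well in RPMI 1640 with 5% heat-inactivated fetal calf serum, attached 24 h. Exposed 48 h to 0.8–400.0 µM. MTT at 0.4 mg/mL final for 3 h at 37 °C, formazan in DMSO, A595. IC50 is the mean of six experiments, sigmoid fit, at least five concentrations.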

[2] = Selectivity index, ratio of IC50 for human FN1 fibroblasts to IC50 for epimastigotes of Trypanosoma cruzi Y
Method in brief: (§1)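 Selectivity index taken as IC50 in the mammalian cell line (J774 or FN1) divided by IC50 against Y-strain epimastigotes.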

[3] = Cytotoxicity against human FN1 fibroblasts after 24 hrs by MTT assay
Method in brief: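 Human FN1 fibroblasts kept in RPMI 1640 with 10% FBS at 37 °C, 5% CO2. Plated in triplicate at 1 x 10^4 cells/well, incubated overnight, then treated 24 h with 12.5–200 µM. MTT at 5 mg/mL for 2 h, formazan dissolved in 0.1 N HCl in isopropanol, absorbance at 540 nm, IC50 determined.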

[4] = Selectivity index, ratio of IC50 for mouse J774 cells to IC50 for epimastigotes of Trypanosoma cruzi Y; type: toxicity, cell-based; settings: read-out: Ratio IC50; method in brief: as §1
Trypanosoma cruzi [5] = experiment: Ratio of nifurtimox IC50 to compound IC50 for epimastigotes of Trypanosoma cruzi Y; type: functional

Row | SMILES | log(1/C) (Trypanosoma cruzi [1]) | IC50 (Trypanosoma cruzi [1]) | IC50 (J774) | Ratio IC50 [2] | IC50 [3] | selectivity ratio [4] | Ratio IC50 (Trypanosoma cruzi [5])
1 | CC(=O)N1N=C(c2ccc(C)cc2)OC1c1ccc([N+](=O)[O-])o1 (centres undefined) | 5.01 | 9.84 µM |  |  |  |  | 
2 | CC(=O)N1N=C(c2ccc(C(F)(F)F)cc2)OC1c1ccc([N+](=O)[O-])o1 (centres undefined) | 4.95 | 11.1 µM |  |  |  |  | 
3 | Cc1ccc(C(=O)N/N=C/c2ccc([N+](=O)[O-])o2)cc1 | 5.43 | 3.71 µM |  |  |  |  | 
4 | CC(=O)N1N=C(c2ccc(I)cc2)OC1c1ccc([N+](=O)[O-])o1 (centres undefined) | 4.93 | 11.5 µM |  |  |  |  | 
5 | O=C(N/N=C/c1ccc([N+](=O)[O-])o1)c1ccc(I)cc1 | 5.49 | 3.21 µM |  |  |  |  | 
6 | COc1ccc(C2=NN(C(C)=O)C(c3ccc([N+](=O)[O-])o3)O2)cc1 (centres undefined) | 5.03 | 9.26 µM |  |  |  |  | 
7 | O=C(N/N=C/c1ccc([N+](=O)[O-])o1)c1ccc(Br)cc1 | 5.42 | 3.74 µM |  |  |  |  | 
8 | O=C(N/N=C/c1ccc([N+](=O)[O-])o1)c1ccccc1 | 5.35 | 4.44 µM |  |  |  |  | 
9 | O=C(Cn1ccnc1[N+](=O)[O-])NCc1ccccc1 [BENZNIDAZOLE] |  | 22.7 µM | > 400 µM | >9 | > 200 µM | > 18 | 
10 | CC(=O)N1N=C(c2ccc(C#N)cc2)OC1c1ccc([N+](=O)[O-])o1 (centres undefined) | 4.87 | 13.4 µM |  |  |  |  | 
11 | O=C(N/N=C/c1ccc([N+](=O)[O-])o1)c1ccc(C(F)(F)F)cc1 | 5.35 | 4.42 µM |  |  |  |  | 
12 | CC(=O)N1N=C(c2ccccc2)OC1c1ccc([N+](=O)[O-])o1 (centres undefined) | 4.99 | 10.2 µM |  |  |  |  | 
13 | O=C(N/N=C/c1ccc([N+](=O)[O-])o1)c1ccc([N+](=O)[O-])cc1 | 5.02 | 9.45 µM | 79.1 µM | 18.83 | 178 µM | 8.37 | 
14 | CC(=O)N1N=C(c2ccc(Cl)cc2)OC1c1ccc([N+](=O)[O-])o1 (centres undefined) | 4.94 | 11.5 µM | > 400 µM | >17 | > 200 µM | > 34 | 
15 | CCCCc1ccc(C(=O)N/N=C/c2ccc([N+](=O)[O-])o2)cc1 | 5.98 | 1.05 µM | 28.1 µM | 93.33 | 98 µM | 26.7 | 3
16 | COc1ccc(C(=O)N/N=C/c2ccc([N+](=O)[O-])o2)cc1 | 5.4 | 3.94 µM |  |  |  |  | 
17 | CCCCc1ccc(C2=NN(C(C)=O)C(c3ccc([N+](=O)[O-])o3)O2)cc1 (centres undefined) | 5.08 | 8.27 µM | > 400 µM | 22.49 | 186 µM | > 48 | 
18 | N#Cc1ccc(C(=O)N/N=C/c2ccc([N+](=O)[O-])o2)cc1 | 4.9 | 12.5 µM |  |  |  |  | 
19 | CC(=O)N1N=C(c2ccc([N+](=O)[O-])cc2)OC1c1ccc([N+](=O)[O-])o1 (centres undefined) | 4.85 | 13.9 µM | 114 µM | >14 | > 200 µM | 8.21 | 
20 | CC(=O)N1N=C(c2ccc(Br)cc2)OC1c1ccc([N+](=O)[O-])o1 (centres undefined) | 5.01 | 9.59 µM |  |  |  |  | 
21 | CC1CS(=O)(=O)CCN1/N=C/c1ccc([N+](=O)[O-])o1 (centres undefined) [NIFURTIMOX] |  |  | 280 µM | >53 | > 200 µM | 74.2 | 
22 | O=C(N/N=C/c1ccc([N+](=O)[O-])o1)c1ccc(Cl)cc1 | 5.39 | 4.03 µM | 57.1 µM | >49.63 | > 200 µM | 14.2 | 
